Measured values from different studies.
Lines come from different studies, so protocols differ.
ALK: ALK tyrosine kinase receptor (ALK, Homo sapiens, UniProt Q9UM73)
ALK L1196M: ALK tyrosine kinase receptor (ALK, Homo sapiens, UniProt Q9UM73, L1196M)
ALK C1156Y: ALK tyrosine kinase receptor (ALK, Homo sapiens, UniProt Q9UM73, C1156Y)

SMILES	target	observed	action	method	concentration	endpoint	result
CN1CC(Oc2cnc(C#N)cc2-c2ccn3nc(NC(=O)C4CC4)cc3c2)C1	ALK	enzyme activity	inhibitor		1 µM	inhibition	0%
CCCOc1ccc(OC)c(F)c1C(=O)c1ccc(C(=O)N[C@@H]2CNC[C@H]2NC(=O)c2ccc3[nH]ncc3c2)cc1	ALK	enzyme activity	inhibitor		10 µM	remaining activity	47%
COc1cc(Cl)c(C(=O)N[C@@H](CN[C@H]2CC[C@@H](N)CC2)Cc2ccc(C#N)cc2)cc1-c1ccc(CN[C@H](C)c2ccc(C)cc2)o1	ALK	enzyme activity	inhibitor		1 µM	remaining activity	96%
CCN(CC)CCNC(=O)c1c(C)[nH]c(/C=C2\C(=O)Nc3ccc(F)cc32)c1C	ALK	enzyme activity	inhibitor		1 µM	remaining activity	27%
CN([C@@H]1CCc2c(CC(=O)O)c3ccccc3n2C1)S(=O)(=O)c1ccc(F)cc1	ALK	cell-free assay		competition with immobilised ligand	1 µM	remaining binding	78%
F[C@@H]1CCN(c2nccc(-c3cnn4ncccc34)n2)C1	ALK L1196M	binding			1 µM	remaining binding	100%
Cc1ccc(C(=O)Nc2ccc(CN3CCN(C)CC3)c(C(F)(F)F)c2)cc1C#Cc1cnc2cccnn12	ALK L1196M	cell-free assay			23.5 nM	remaining signal	99%
Nc1ncnc2occ(-c3ccc(NC(=O)Nc4cc(C(F)(F)F)ccc4F)cc3)c12	ALK	cell-free assay			20 µM	remaining signal	0.3%
CNCc1ccccc1-c1csc([C@H](C)Nc2nc(C)nc3cc(OC)c(OC)cc23)c1	ALK C1156Y	cell-free assay		competition with immobilised ligand	1 µM	remaining binding	100%
CC/C(=N\NC(=O)NCc1cccc(O)c1)c1ccc(O)c(C)c1O	ALK tyrosine kinase receptor (ALK, Homo sapiens, UniProt Q9UM73, R1275Q)	enzyme activity	inhibitor		0.1 µM	inhibition	4.8%
Cc1ccc(Nc2nccc(N(C)c3ccc4c(C)n(C)nc4c3)n2)cc1S(N)(=O)=O	ALK	enzyme activity	inhibitor		0.3 µM	inhibition	1%
CC(C)(O)[C@H]1CC[C@H](Nc2ccc3ncc(-c4cccc(C(F)(F)F)c4)n3n2)CC1	ALK	enzyme activity	inhibitor		1 µM	remaining activity	57%
CN(CCCC(F)(F)F)c1nccc(-c2cnn3ncccc23)n1	ALK L1196M	binding			1 µM	remaining binding	100%
CS(=O)(=O)Nc1cccc(-c2csc(NC(=O)CSc3nc4nccnc4c(=O)n3CCc3ccccc3)n2)c1	ALK	enzyme activity	inhibitor		10 µM	inhibition	9%
O=C1NC(=O)c2cc(Nc3ccc(F)cc3)c(Nc3ccc(F)cc3)cc21	ALK	cell-free assay			0.5 µM	remaining signal	92.6%
N[C@@H]1CCN(c2nccc(-c3cnn4ncccc34)n2)C1	ALK C1156Y	binding			1 µM	remaining binding	65%
O=C1Nc2ccc(Cl)cc2C1=Cc1cc(Cl)c(O)c(Cl)c1	ALK	cell-free assay			0.5 µM	remaining signal	65.8%
CN(c1nccc(-c2cnn3ncccc23)n1)C1CC1	ALK	binding			1 µM	remaining binding	100%

SMILES	target	observed	action	method	concentration	endpoint	result
CCCCN(CCCC)C(=O)CN1C[C@H](c2cc(OC)c3c(c2)OCO3)[C@@H](C(=O)O)[C@@H]1CC(C)(C)CCC	ALK L1196M	cell-free assay		competition with immobilised ligand	1 µM	remaining binding	100%
CN(C)c1ncc(F)c(-c2cnn3ncccc23)n1	ALK	binding			1 µM	remaining binding	90%
COc1ccc2cc(OCC3(C(=O)O)CN(C(=O)c4ccc(F)cc4)C3)ccc2c1	ALK L1196M	cell-free assay		competition with immobilised ligand	1 µM	remaining binding	100%
Cc1sc(C(=O)NC2COC2)cc1-n1cc(NC(=O)Nc2c(F)cccc2Cl)cn1	ALK	enzyme activity	inhibitor		10 µM	remaining activity	100%
c1cnn2ncc(-c3ccnc(N4CCC45COC5)n3)c2c1	ALK L1196M	binding			1 µM	remaining binding	40%
Cc1nc(N2CC[C@@H](O)C2)ncc1-c1cc(C(F)(F)F)cc2[nH]ncc12	ALK	cell-free assay		competition with immobilised ligand	1 µM	remaining binding	81%
COc1cc2ncnc(Nc3ccc(Oc4ccccc4)cc3C)c2cc1OC	ALK	enzyme activity	inhibitor		1 µM	inhibition	-2%
N#CC1(c2ccccn2)CCN(Cc2cc(C(=O)N3CCCC3)c(=O)n3ccccc23)CC1	ALK	cell-free assay		competition with immobilised ligand	1 µM	remaining binding	100%
CNCc1ccc(-c2cc(-c3nc(-c4ccc(S(=O)(=O)C(C)C)cc4)cnc3N)on2)cc1	ALK	enzyme activity	inhibitor		0.4 µM	inhibition	2%
O=C(NCc1ncc(C(F)(F)F)cc1Cl)c1ccc2c(c1)C1(CCS(=O)(=O)CC1)[C@H](C1CC1)N2S(=O)(=O)c1ccc(F)cc1	ALK	cell-free assay		competition with immobilised ligand	1 µM	remaining binding	98%
O=C(Nc1cnn(-c2csc(C(=O)NC3COC3)c2)c1)Nc1c(F)cccc1Cl	ALK	enzyme activity	inhibitor		5 µM	remaining activity	89.2%
Cc1[nH]c(/C=C2\C(=O)Nc3ccc(F)cc32)c(C)c1C(=O)N[C@H]1CCN(C(=O)N(C)C)C1	ALK	enzyme activity	inhibitor		1 µM	remaining activity	73%
Oc1ccc(-c2nc(-c3ccncc3)c(-c3ccc(F)cc3)[nH]2)cc1	ALK	cell-free assay			0.5 µM	remaining signal	104%
CNC(=O)c1cc(Oc2ccc(NC(=O)Nc3ccc(Cl)c(C(F)(F)F)c3)cc2)ccn1	ALK	enzyme activity	inhibitor		0.3 µM	inhibition	-16%
CNC(=O)Nc1ccc2c(c1)[C@@]1(CC2)OC(=O)N(CC(=O)N(Cc2ccc(F)cc2)[C@@H](C)C(F)(F)F)C1=O	ALK	cell-free assay		competition with immobilised ligand	1 µM	remaining binding	77%
C[C@H]1CCN(c2nccc(-c3cnn4ncccc34)n2)C1	ALK L1196M	binding			1 µM	remaining binding	100%
CCCS(=O)(=O)Nc1ccc(F)c(C(=O)c2c[nH]c3ncc(-c4ccc(Cl)cc4)cc23)c1F	ALK	enzyme activity	inhibitor		1 µM	inhibition	< 10%
